PGC1a acetyl up: compounds raising PGC1a acetylation signal, primary screen, PGC1a modulator project, cell-based, U2OS, AlphaScreen, signal-increasing mode. overnight. activation, % at 15.6 µM. 350,000 tested, 0.21% active. AID 651723, 2012;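 active = every replicate reaching activation of at least 50%, whatever the mean replicate activation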;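 note: hits raise the AlphaScreen acetylation signal above neutral controls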
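Test system: U2OS cells expressing flag-PGC1a plus GCN5; Amount: 7000 U2OS cells per well; Compound: single test concentration per compound; Incubation: compound overnight at 37 °C, each detection step 1 h RT; Signal: AlphaScreen lysate read.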
Each line names hits and unclear results; the compound was inactive in the other large screens. The entries come from a sample that favours hits as a whole.

COc1ccc(-c2cnc3c(c2)C(=O)N([C@H](C)CO)C[C@H](C)[C@@H](CN(C)C(=O)C2CCC2)O3)cc1	none
Cc1ccc(-n2c(O)c(C=NC3CCS(=O)(=O)C3)c3ccccc3c2=O)c(C)c1 (configuration not stated)	none
O=C(Nc1ccc(F)cc1)N1CC(=O)N2[C@@H](CO)[C@H](c3ccc(Br)cc3)[C@@H]2C1	none
CN(C[C@H]1N[C@@H](CO)[C@@H]1c1ccc(C2=CCCC2)cc1)C(=O)c1cccc(F)c1	none
COc1ccc(C2NC(=S)NC3=C2CCCC3=C2SCCS2)cc1 (configuration not stated)	none
COc1ccc(S(=O)(=O)Nc2ccccc2C)cc1C(=O)N1CCOCC1	none
NS(=O)(=O)c1ccc(CCNC2CC(=O)N(Cc3ccccc3)C2=O)cc1 (configuration not stated)	none
COCC(=O)NCc1nc2ccccc2n1Cc1ccccc1F	none
CCOc1c(Br)cc(/C=C2/SC(=O)N(CC(=O)N3CCCC3)C2=O)cc1OC	PGC1a acetyl up 96
N#Cc1c(-c2ccccc2)c(-c2ccccc2)nn(CC(=O)NNC(=O)Nc2ccc(Cl)cc2)c1=O	none
Cn1c(=O)c2c(ncn2CC(=O)O)n(C)c1=O	none
CC1=NN(C(=O)c2ccc(C)cc2)C(O)(C(F)(F)OC(F)(F)F)C1 (configuration not stated)	PGC1a acetyl up 55
C[C@@H]1CN([C@@H](C)CO)C(=O)c2cc(-c3cccc(C#N)c3)cnc2O[C@H]1CN(C)C(=O)c1ccccn1	none
CCN1/C(=C/c2ccc3cccc(C)c3[n+]2CC)Sc2ccccc21	PGC1a acetyl up 185
CCC(CC)NC(=O)Cc1ccc(S(=O)(=O)N2CCOCC2)s1	PGC1a acetyl up 52
COc1cc2[nH]c(=O)n(CCCC(=O)NCCc3ccccc3)c(=O)c2cc1OC	PGC1a acetyl up 84
Cc1ccc(C(=O)NNC(=O)c2cccc(Br)c2)cc1	none
O=C1c2ccccc2C(=O)c2c1oc(C(F)(F)F)c2C(=O)c1ccccc1	none
CC(=O)NC(c1cccc(F)c1)c1nc(-c2cccc(C(C)C)c2)cs1 (configuration not stated)	none
COc1ccc(C(=O)C(CN2CCCC2)c2ccccc2)cc1 (configuration not stated)	PGC1a acetyl up 167
C[C@@H]1CN([C@H](C)CO)C(=O)CCCn2cc(nn2)CO[C@@H]1CN(C)C(=O)OCc1ccccc1	none
CO[C@@H]1CN(C)C(=O)c2cc(NC(C)=O)ccc2OC[C@H](C)N(Cc2cc(F)ccc2F)C[C@H]1C	none
CC1CCN(C(=O)COC(=O)c2ccc(Br)o2)CC1	none
O=C(c1ccc(F)cc1)N(C(=O)c1ccc(F)cc1)c1ncccn1	none
CCN(CC)c1ccc(NC(=O)c2cc(OC)cc(OC)c2)c(C)c1	PGC1a acetyl up 99
O=C1/C(=C\c2ccco2)SC(=S)N1Cc1ccccc1	none
O=C(c1ccccc1)c1nn(-c2ccc(Cl)cc2)c(=O)cc1C(F)(F)F	PGC1a acetyl up 179.4
Nc1nccc(-c2ccc(-n3cnc4ccccc43)cc2)n1	none
Cn1c(CN2CCCC2)nc2cc(NC(=O)COc3ccc(Cl)cc3)ccc21	none
CN1CCN(c2ccc([N+](=O)[O-])cc2C(=O)Nc2ccccc2)CC1	none
N#Cc1ccccc1S(=O)(=O)N1CCN(Cc2cc3c(cc2Br)OCCO3)CC1	PGC1a acetyl up 105
O=C(CCNC(=O)C1CCN(S(=O)(=O)c2ccc(F)cc2)CC1)NCc1ccccc1Cl	PGC1a acetyl up 64
Cc1c(/C=N/Nc2nc3ccccc3[nH]2)c2ccccc2n1C	PGC1a acetyl up 121
COC(=O)c1ccc2[nH]c3cccc(/C(=C/c4ccccc4)c4ccccc4)c3c2c1	PGC1a acetyl up 61
CC1=C(C(=O)OC(C)(C)C)C(c2ccc3ccccc3c2)NC(=O)N1C (configuration not stated)	none
CO[C@H]1CN(C)C(=O)c2cc(NC(=O)Nc3ccc(Cl)cc3)ccc2OC[C@H](C)NC[C@@H]1C	none
Cc1ccc(OCC(=O)N/N=C/c2ccc([N+](=O)[O-])o2)cc1	PGC1a acetyl up 84
Cc1ccccc1S(=O)(=O)N[C@@H]1CC[C@@H](CCn2cc(Cc3ccccc3)nn2)O[C@H]1CO	none
COc1cccc(-n2nnnc2S(C)(=O)=O)c1	PGC1a acetyl up 200
N#Cc1ccc(-c2ccc([C@@H]3[C@@H]4CN(S(=O)(=O)c5ccc(-c6ccccc6)cc5)C[C@H]3N4)cc2)cc1	none
Cc1ccc(S(=O)(=O)N(C)C[C@H]2Oc3ccc(NC(=O)CCC(F)(F)F)cc3C(=O)N([C@H](C)CO)C[C@@H]2C)cc1	none
O=c1[nH]c2nc(Cl)nc(Cl)c2[nH]1	none
C#CCN(C[C@@H]1[C@@H](OC(=O)NCCCCCC)[C@@H](OC(=O)NCCCCCC)Cn2c(=O)ccc(=O)n21)S(=O)(=O)c1ccc(C)cc1	none
C/C(=N\NC(=O)c1cc(C)[nH]n1)c1ccc(-c2ccccc2)cc1	none
COCCn1c(SC(C)C(=O)Nc2ncc(Cl)cc2Cl)nc2ccccc21 (configuration not stated)	none
Cc1nc2ccccc2n2c(O)c(CC(=O)O)cc12	none
CCC(=O)N1C[C@H](C)[C@H](OC)CN(C)C(=O)c2cc(NC(=O)c3cnccn3)ccc2OC[C@@H]1C	none
Cc1ccccc1OCC(=O)N/N=C/c1cc2ccccc2nc1Cl	PGC1a acetyl up 59.3
CC(C)(C)NCCC(O)c1cc(C(F)(F)F)nc2c(C(F)(F)F)cccc12 (configuration not stated)	PGC1a acetyl up 70
Cc1ccccc1OCC(O)CNC1CCC(NCC(O)COc2ccccc2C)CC1 (configuration not stated)	PGC1a acetyl up 88.3
C[C@@H]1CCCCO[C@@H](CN(C)C(=O)c2ccncc2)[C@@H](C)CN([C@H](C)CO)C(=O)c2cc(NC(=O)CCCCCC(=O)Nc3ccccc3N)ccc2O1	none
O=[N+]([O-])c1ccc(N2CCN(C(=S)NCc3ccc(Cl)cc3)CC2)cc1	PGC1a acetyl up 80.8
Cc1ccc(NC(=O)c2ccc([N+](=O)[O-])o2)cc1S(=O)(=O)N1CCOCC1	PGC1a acetyl up 191
CC1CC(=O)c2c(cc3c(-c4c(O)cc(O)c5c(O)c6c(cc45)OC(C)CC6=O)c(O)cc(O)c3c2O)O1 (configuration not stated)	none
NS(=O)(=O)c1ccc(CCNC(=O)c2ccc3nc4ccc(Cl)cc4c(=O)n3c2)cc1	PGC1a acetyl up 85
CCOc1ccccc1NC(=O)c1ccc2ccccc2c1	none
O=C(CCCc1cccs1)NCCc1c[nH]c2ccccc12	none
COc1ccc(CCn2c(-c3ccc(OC)cc3)nc3c(c(=O)c4ccccc4n3C)c2=O)cc1	PGC1a acetyl up 109
C[C@@H]1CN([C@H](C)CO)C(=O)c2cc(C#CC3CC3)cnc2O[C@H]1CN(C)C(=O)Nc1ccc(F)cc1	none
Cc1ccccc1OCC(=O)OCC(=O)NCc1ccc2c(c1)OCO2	PGC1a acetyl up 68
O=C(Cc1cccnc1)N1CC(=O)N2[C@H](CO)[C@@H](c3ccc(C#CC4CCCCC4)cc3)[C@H]2C1	none
Cc1ccc(CC(=O)N2CCN(c3ccc([N+](=O)[O-])cc3)CC2)cc1	PGC1a acetyl up 112.8
C=CCn1c(SCC(=O)Nc2ccc(C(=O)O)cc2)nnc1-c1cccnc1	none
O=C(Cc1ccccn1)N[C@H]1CC[C@H](CCn2cc(-c3ccccc3)nn2)O[C@@H]1CO	PGC1a acetyl up 76
CC(C)NC(=O)NCC[C@H]1CC[C@H](NC(=O)c2ccc(F)cc2)[C@H](CO)O1	none
OC[C@@H]1[C@H](c2ccc(/C=C/c3ccccc3)cc2)[C@H]2CN(CCC(F)(F)F)CCCCN12	PGC1a acetyl up 66.8
CCOC(=O)C1CCN(C2=NC(=O)/C(=C/c3ccc(O)cc3)S2)CC1	none
CCOC(=O)N(O)c1ccc(C=Cc2ccccc2)cc1	none
